Here are results for 19 compounds from ChEMBL document CHEMBL1144511, “Synthesis and biological evaluation of phenolic Mannich bases of benzaldehyde and (thio)semicarbazone derivatives against the cysteine protease falcipain-2 and a chloroquine resistant strain of Plasmodium falciparum” (Bioorg Med Chem, 2007).

Molecules are shown by their SMILES.

For one experiment, the system named is Plasmodium falciparum. Description: Antiparasitic activity against Plasmodium falciparum W2. Type of experiment: functional, organism-based. The method, boiled down:
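W2 (chloroquine-resistant) P. falciparum cultured at 1% parasitaemia, 2% haematocrit. Inhibitors from 10 mM DMSO stocks added to 20 μM final, then serially diluted to 10 μM, 2 μM, 0.4 μM, 80, 16 and 3.2 nM, in duplicate plates. Cultures kept 2 days at 37 °C, washed and fixed in 1% formaldehyde/PBS. Parasitaemia read by flow cytometry with YOYO-1 DNA stain.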

The target of the next experiment is T1, Falcipain 2 (Plasmodium falciparum, UniProt Q9N6S8).
T1 sequence (Q9N6S8 whole entry): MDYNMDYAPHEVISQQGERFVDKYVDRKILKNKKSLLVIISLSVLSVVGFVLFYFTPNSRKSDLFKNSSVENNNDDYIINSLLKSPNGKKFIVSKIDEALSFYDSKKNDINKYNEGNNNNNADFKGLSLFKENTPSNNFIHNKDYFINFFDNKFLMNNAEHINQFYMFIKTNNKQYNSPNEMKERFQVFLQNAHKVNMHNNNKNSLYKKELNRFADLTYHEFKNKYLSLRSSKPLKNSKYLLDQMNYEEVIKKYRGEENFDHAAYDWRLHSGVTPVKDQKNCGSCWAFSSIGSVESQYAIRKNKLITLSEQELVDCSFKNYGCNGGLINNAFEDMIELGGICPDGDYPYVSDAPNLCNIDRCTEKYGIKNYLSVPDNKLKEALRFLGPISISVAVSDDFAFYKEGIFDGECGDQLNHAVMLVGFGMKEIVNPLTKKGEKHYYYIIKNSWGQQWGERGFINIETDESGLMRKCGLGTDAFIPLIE
Put plainly: Inhibition of Plasmodium falciparum recombinant falcipain-2. The method, boiled down: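 Recombinant enzyme (~1 nM) preincubated 30 min at room temperature with inhibitor dilutions (from 100× DMSO stocks) in 100 mM sodium acetate pH 5.5, 10 mM dithiothreitol; benzyloxycarbonyl peptide fluorogenic substrate then added, fluorescence followed continuously 30 min at room temperature. IC50 from activity versus inhibitor concentration plots.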

Regarding `CCN(CC)Cc1c(O)ccc(/C=N/NC(N)=S)c1O`, the IC50 in the experiment with Plasmodium falciparum is above 10 µM; on Falcipain 2, 11.1 µM.
`O=C(NCCNc1ccnc2cc(Cl)ccc12)N/N=C/c1ccc(O)c(CN2CCN(c3ccnc4cc(Cl)ccc34)CC2)c1O`: the results for the IC50 with Plasmodium falciparum and on Falcipain 2 were 0.077 µM and 3.16 µM, respectively.
For `CN1CCN(Cc2c(O)ccc(C=O)c2O)CC1` the same measures were above 10 µM and above 20 µM.
For the compound `NC(=S)N/N=C/c1ccc(O)c(CN2CCCC2)c1O`, the IC50 is above 10 µM with Plasmodium falciparum and 5.85 µM at Falcipain 2.
Consider `O=Cc1ccc(O)c(CN2CCOCC2)c1O`, for which the IC50 with Plasmodium falciparum was above 10 µM; at Falcipain 2 it was above 20 µM.
For `O=C(NCCNc1ccnc2cc(Cl)ccc12)N/N=C/c1ccc(O)c(CN2CCCC2)c1O` the same measures were 1.07 µM and 0.72 µM.
For `O=Cc1ccc(O)c(CN2CCCCC2)c1O`, the IC50 with Plasmodium falciparum was above 10 µM; on Falcipain 2, above 20 µM.
Turning to `CCN(CC)Cc1c(O)ccc(C=O)c1O`, the IC50 was above 10 µM in the experiment with Plasmodium falciparum and above 20 µM at Falcipain 2.
For `O=C(NCCNc1ccnc2cc(Cl)ccc12)N/N=C/c1ccc(O)c(CN2CCCCC2)c1O`, the IC50 in the experiment on Plasmodium falciparum worked out at 0.27 µM; at Falcipain 2 it was 0.63 µM.
`O=Cc1ccc(O)c(CN2CCCC2)c1O`: the IC50 is above 10 µM in the experiment on Plasmodium falciparum and above 20 µM on Falcipain 2.
The corresponding values for `O=Cc1ccc(O)c(CN2CCN(c3ccnc4cc(Cl)ccc34)CC2)c1O` are 1.07 µM and above 20 µM.
With `NC(=S)N/N=C/c1ccc(O)c(CN2CCCCC2)c1O`, the results for the IC50 in the experiment with Plasmodium falciparum and at Falcipain 2 were above 10 µM and 3.8 µM, respectively.
For the compound `NC(=S)N/N=C/c1ccc(O)c(CN2CCOCC2)c1O`, the figures for the IC50 in the experiment with Plasmodium falciparum and on Falcipain 2 were above 10 µM and above 20 µM, respectively.
`O=C(NCCNc1ccnc2cc(Cl)ccc12)N/N=C/c1ccc(O)c(CN2CCOCC2)c1O`: the IC50 in the experiment with Plasmodium falciparum is 0.11 µM; on Falcipain 2, above 20 µM.
Take `CN1CCN(Cc2c(O)ccc(/C=N/NC(=O)NCCNc3ccnc4cc(Cl)ccc34)c2O)CC1`: the IC50 is 0.38 µM with Plasmodium falciparum and above 20 µM on Falcipain 2.
Take `CN1CCN(Cc2c(O)ccc(/C=N/NC(N)=S)c2O)CC1`: the values for the IC50 with Plasmodium falciparum and on Falcipain 2 were above 10 µM and 18.2 µM, respectively.
The corresponding values for `NC(=S)N/N=C/c1ccc(O)c(CN2CCN(c3ccnc4cc(Cl)ccc34)CC2)c1O` are 3.75 µM and 2.25 µM.
Turning to `NC(=O)N/N=C/c1ccc(O)c(CN2CCN(c3ccnc4cc(Cl)ccc34)CC2)c1O`, the IC50 in the experiment on Plasmodium falciparum was 0.25 µM; at Falcipain 2, above 20 µM.
Take `CCN(CC)Cc1c(O)ccc(/C=N/NC(=O)NCCNc2ccnc3cc(Cl)ccc23)c1O`: the IC50 is 0.44 µM with Plasmodium falciparum and 2.6 µM at Falcipain 2.
